The record followed here is publication PMC4402254 (ACS chemical biology, 2015).

One series has as its system Naive IgM+ B cells. In words: Class switch recombination. The series is classed as cell-based, mouse. As to conditions: 300 µM.
The next series deals with 53BP1 (Homo sapiens, UniProt Q12888). In words: AlphaScreen Kme reader panel: 53BP1. Format: binding. The essentials:
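Compound serially diluted 3-fold over 10 points in DMSO, top final 100 µM, and preincubated 30 min at RT with His-tagged reader protein–peptide mix in 20 mM Tris pH 8.0, 25 mM NaCl, 2 mM DTT, 0.05% Tween-20. Streptavidin donor/nickel-chelate acceptor bead mix (45 µg/mL) then added for 30 min, dark, RT, and AlphaScreen signal read. The same format was used across the Kme reader panel. IC50 is the mean of ≥3 values ± SD.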

The nature of series [1]: CellTiter-Glo luminescent cell-viability assay. Format: cell-based.
The subject of a further series is Caco-2 cell. As to the kind of experiment: Bi-directional Caco-2 cell permeability assay. Format: in vitro ADME.
The next series has as its target endogenous 53BP1 (Homo sapiens, UniProt Q12888). As to the kind of experiment: Chromatin release assay in HEK293 cell lysates. As to conditions: 2 hours at room temperature. Format: biochemical. The method, boiled down: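 HEK293 cells were lysed in EBC-1 (Tris pH 7.5, 100 mM NaCl, 0.5% NP-40, 1 mM EDTA). Washed nuclei were held 30 min in EBC-2 (Tris pH 7.5, 300 mM NaCl, 5 mM CaCl2), and the insoluble chromatin was pelleted and resuspended in EBC-2. Chromatin was exposed to test compound 2 h at RT. The supernatant (soluble) and the sonicated pellet (chromatin-bound) were western blotted for 53BP1, with histone H3 as loading control.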

For another series, the target named is tudor domain of 53BP1 (Homo sapiens, UniProt Q12888). As to the kind of experiment: 1H-15N HSQC NMR of 53BP1 tudor domain. Format: binding. As to conditions: 10-fold molar excess of ligand.
Series [2] has as its target GFP fusion protein containing the 53BP1 tudor domains (Homo sapiens, UniProt Q12888). In words: Fluorescence recovery after photobleaching. Format: cell-based. As to conditions: FRAP before or after ionizing radiation (10 Gy).
The subject of a further series is U2OS cells. As to the kind of experiment: 53BP1 and γH2AX foci formation after ionizing radiation. Format: cell-based.
Another series addresses 53BP1 D1521A mutant (Homo sapiens, UniProt Q12888, D1521A). As to the kind of experiment: ITC with active site mutant. The series is classed as binding. The conditions noted are these: Kme pocket mutant, listed as UNC2170.
For series [3], the target named is 53BP1 tandem tudor domain (Homo sapiens, UniProt Q12888). As to the kind of experiment: Isothermal titration calorimetry. The conditions noted are these: ITC. Format: binding. In general terms: Isothermal titration calorimetry measures the heat released or taken up as one component is titrated into another.
53BP1 tandem tudor domain, sequence (Q12888 1484-1603 limits assumed): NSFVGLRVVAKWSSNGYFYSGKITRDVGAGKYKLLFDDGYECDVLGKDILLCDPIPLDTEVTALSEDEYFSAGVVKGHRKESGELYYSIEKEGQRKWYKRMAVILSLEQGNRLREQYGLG

53BP1, sequence (Q12888 1484-1603 limits assumed): as above
GFP fusion protein containing the 53BP1 tudor domains, sequence (Q12888 1484-1603 limits assumed): as above
tudor domain of 53BP1, sequence (Q12888 1484-1603 limits assumed): as above
endogenous 53BP1, sequence (Q12888 whole entry): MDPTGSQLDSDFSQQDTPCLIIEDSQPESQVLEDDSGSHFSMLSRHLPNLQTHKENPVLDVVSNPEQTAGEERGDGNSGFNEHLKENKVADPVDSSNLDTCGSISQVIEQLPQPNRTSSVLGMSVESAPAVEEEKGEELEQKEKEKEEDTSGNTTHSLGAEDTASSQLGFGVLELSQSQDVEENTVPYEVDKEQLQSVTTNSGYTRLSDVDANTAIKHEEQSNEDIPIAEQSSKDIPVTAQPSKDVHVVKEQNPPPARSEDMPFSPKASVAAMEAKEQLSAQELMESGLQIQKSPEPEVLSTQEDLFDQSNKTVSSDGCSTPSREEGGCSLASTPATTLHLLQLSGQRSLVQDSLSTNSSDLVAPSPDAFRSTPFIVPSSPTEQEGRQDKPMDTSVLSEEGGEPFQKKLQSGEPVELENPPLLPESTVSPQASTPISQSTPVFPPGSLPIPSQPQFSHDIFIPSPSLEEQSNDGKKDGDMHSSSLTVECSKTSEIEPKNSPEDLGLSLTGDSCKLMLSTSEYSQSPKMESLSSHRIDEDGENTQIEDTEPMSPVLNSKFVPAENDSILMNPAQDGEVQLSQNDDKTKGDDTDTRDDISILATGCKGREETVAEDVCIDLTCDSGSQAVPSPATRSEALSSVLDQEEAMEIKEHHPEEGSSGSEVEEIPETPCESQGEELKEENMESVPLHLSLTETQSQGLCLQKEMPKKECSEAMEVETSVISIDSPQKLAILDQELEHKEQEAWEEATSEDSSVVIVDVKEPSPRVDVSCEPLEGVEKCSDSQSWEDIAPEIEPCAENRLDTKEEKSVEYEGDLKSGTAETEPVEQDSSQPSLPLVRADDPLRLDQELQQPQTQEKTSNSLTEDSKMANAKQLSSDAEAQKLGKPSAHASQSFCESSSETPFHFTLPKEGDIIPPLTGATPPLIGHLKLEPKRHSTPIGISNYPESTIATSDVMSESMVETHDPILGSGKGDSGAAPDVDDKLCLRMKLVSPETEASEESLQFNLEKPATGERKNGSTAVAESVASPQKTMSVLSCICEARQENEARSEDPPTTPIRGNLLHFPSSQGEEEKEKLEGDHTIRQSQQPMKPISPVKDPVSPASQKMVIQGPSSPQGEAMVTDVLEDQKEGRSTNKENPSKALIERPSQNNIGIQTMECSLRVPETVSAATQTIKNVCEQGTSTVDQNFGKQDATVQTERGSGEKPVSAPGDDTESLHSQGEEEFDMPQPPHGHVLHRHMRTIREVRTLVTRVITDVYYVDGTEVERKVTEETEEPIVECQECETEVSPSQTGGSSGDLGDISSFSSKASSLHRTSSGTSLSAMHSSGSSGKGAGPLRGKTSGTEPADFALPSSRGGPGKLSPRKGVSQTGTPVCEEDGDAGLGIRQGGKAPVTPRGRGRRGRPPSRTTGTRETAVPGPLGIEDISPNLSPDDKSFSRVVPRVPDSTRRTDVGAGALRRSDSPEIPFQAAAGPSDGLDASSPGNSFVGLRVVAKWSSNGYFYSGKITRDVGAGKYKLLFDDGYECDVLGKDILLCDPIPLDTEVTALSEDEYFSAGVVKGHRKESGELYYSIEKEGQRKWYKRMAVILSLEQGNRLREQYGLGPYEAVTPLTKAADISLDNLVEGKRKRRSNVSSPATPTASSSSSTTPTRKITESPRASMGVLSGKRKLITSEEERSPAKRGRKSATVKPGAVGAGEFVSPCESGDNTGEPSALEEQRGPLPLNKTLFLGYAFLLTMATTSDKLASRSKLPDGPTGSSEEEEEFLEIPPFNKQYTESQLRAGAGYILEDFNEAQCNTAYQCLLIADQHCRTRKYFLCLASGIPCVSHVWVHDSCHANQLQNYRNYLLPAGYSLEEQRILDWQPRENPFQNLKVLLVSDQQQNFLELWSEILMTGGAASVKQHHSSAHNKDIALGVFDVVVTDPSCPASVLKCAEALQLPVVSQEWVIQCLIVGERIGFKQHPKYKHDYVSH
53BP1 D1521A mutant, sequence (Q12888 1484-1603 D1521A limits assumed): as the sequence (Q12888 1484-1603 limits assumed) above, with D38A counted along it

With `CC(C)(C)NCCCNC(=O)c1cccc(Br)c1` [Compound 1], the “cell viability of B cells undergoing CSR” value in the series on Naive IgM+ B cells is given as “reduction in cell viability”. At 53BP1, this molecule showed a ligand efficiency of 0.35 and a lipophilic ligand efficiency of 1.5. Further, the “selectivity for 53BP1 as compared to other Kme binding proteins tested” value on 53BP1 (versus nine other Kme reader proteins, AlphaScreen) is reported as “at least 17 fold”. In addition, the “concentration at which cell toxicity begins to take effect” value in series [1] is above 10000 µM. In addition, the cell permeability entry with Caco-2 cell is on record as “highly cell permeant”. The “lowest concentration at which partial release of 53BP1 was detected” value at endogenous 53BP1 is listed as 10 µM. For the same molecule, on tudor domain of 53BP1, the “changes in chemical shifts of 53BP1 tudor domain” value is recorded as “Extensive changes in chemical shifts were observed”. Further, in [2], the “apparent residence time of GFP-53BP1 tudor fusion protein” value was “did not affect”. Moreover, the γH2AX foci result in the series with U2OS cells (after compound treatment) is on record as “no changes were observed”. Besides, the “extent of endogenous 53BP1 foci formed following irradiation” value in the series with U2OS cells (pretreatment 1 hour, 100 – 300 µM, 5 Gy) was “did not significantly decrease”. Also, the “binding to 53BP1 D1521A mutant” value on 53BP1 D1521A mutant is given as “abrogated”.
In the case of `CN(CCCNC(=O)c1cccc(Br)c1)C(C)(C)C` [Compound 4], in series [3], the “Kd against the 53BP1 tandem tudor domain” value is reported as “no measurable affinity”.
